This is an account of results in ChEMBL document CHEMBL4004831, “Naphthalene diimide-polyamine hybrids as antiproliferative agents: Focus on the architecture of the polyamine chains” (Eur J Med Chem, 2017).

Assay [1] has as its system EKVX. Nature of the assay: Growth inhibition of human EKVX cells incubated for 48 hrs by sulforhodamine B assay. The format is functional.
The target of assay [2] is Telomerase reverse transcriptase (Homo sapiens) (UniProt O14746). Kind of assay: Inhibition of telomerase activity in human HeLa cells using 5'AATCCGTCGAGCAGAGTT3' as substrate after 30 mins by Sybr green1 staining based TRAP-PCR method. It is filed as cell-based.
Sequence of Telomerase reverse transcriptase (Homo sapiens) (O14746 whole entry): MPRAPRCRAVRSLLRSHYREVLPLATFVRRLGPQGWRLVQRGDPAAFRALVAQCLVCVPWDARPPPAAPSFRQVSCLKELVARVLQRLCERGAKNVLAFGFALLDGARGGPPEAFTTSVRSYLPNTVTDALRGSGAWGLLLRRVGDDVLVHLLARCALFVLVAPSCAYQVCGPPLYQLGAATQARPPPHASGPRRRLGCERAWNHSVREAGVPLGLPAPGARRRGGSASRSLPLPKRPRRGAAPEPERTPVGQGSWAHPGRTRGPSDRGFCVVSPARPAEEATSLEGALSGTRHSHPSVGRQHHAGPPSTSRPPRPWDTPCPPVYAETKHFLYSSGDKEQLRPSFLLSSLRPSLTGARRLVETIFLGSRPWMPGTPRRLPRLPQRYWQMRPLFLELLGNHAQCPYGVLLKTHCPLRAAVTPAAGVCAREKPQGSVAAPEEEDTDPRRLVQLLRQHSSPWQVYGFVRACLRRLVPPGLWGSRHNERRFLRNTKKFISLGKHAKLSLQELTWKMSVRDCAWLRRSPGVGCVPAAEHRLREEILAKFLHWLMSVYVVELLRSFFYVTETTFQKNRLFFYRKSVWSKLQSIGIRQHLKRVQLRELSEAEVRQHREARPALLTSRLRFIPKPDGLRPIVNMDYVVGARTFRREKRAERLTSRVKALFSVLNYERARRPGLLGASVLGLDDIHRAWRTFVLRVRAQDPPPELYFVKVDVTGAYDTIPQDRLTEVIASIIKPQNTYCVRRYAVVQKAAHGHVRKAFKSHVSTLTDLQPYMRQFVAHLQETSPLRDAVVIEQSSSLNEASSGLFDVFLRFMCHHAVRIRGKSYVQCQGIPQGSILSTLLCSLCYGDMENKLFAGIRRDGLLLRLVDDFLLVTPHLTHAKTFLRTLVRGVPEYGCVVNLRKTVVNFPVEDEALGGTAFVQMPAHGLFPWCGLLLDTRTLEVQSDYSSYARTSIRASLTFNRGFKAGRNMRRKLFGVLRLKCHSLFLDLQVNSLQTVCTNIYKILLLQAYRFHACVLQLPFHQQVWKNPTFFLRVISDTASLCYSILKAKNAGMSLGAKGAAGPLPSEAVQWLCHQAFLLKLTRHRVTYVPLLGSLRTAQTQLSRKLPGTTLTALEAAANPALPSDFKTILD
In assay [3] the test system is Escherichia coli. Kind of assay: Binding affinity to Escherichia coli supercoiled pBR322 DNA assessed as DNA intercalation up to 100 uM by agarose gel electrophoresis. The gist of the method: (§1)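 Supercoiled pBR322 mixed with ligand (0–100 µM) in 10 mM Tris, 50 mM KCl with no enzyme, then run on agarose gel. Shift in electrophoretic mobility was read as intercalation/binding.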

The test system of assay [4] is UACC-257. Kind of assay: Growth inhibition of human UACC257 cells incubated for 48 hrs by sulforhodamine B assay. The settings on record: UACC-257, 48 h. It is filed as functional. (In general: The SRB assay estimates cell density from bound dye.)
In assay [5] the test system is Jurkat. Kind of assay: Cell cycle arrest in human Jurkat T cells assessed as accumulation at G0/G1 phase at 3.2 uM after 24 hrs by propidium iodide staining based flow cytometry (reference value: 62.7 to 68.6%). The format is functional.
A short description of assay [6]: Stabilization of 5'Dabcyl/3'FAM labeled duplex DNA (unknown origin) assessed as increase in melting temperature at 2.5 uM pretreated for 5 mins at 30 degreeC followed by 5 mins incubation at 95 degreeC by fluorescence assay. The gist of the method:
(§2)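 FRET melting in LiP buffer (10 mM LiOH, 50 mM KCl, pH 7.0 with H3PO4), ex 488 nm, em 520 nm. Samples were held 5 min at 30 °C, heated at 1 °C/min to 95 °C, held 5 min, then re-annealed. Tm came from first derivatives; ΔTm = shift with ligand at 2.5; at least three runs.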

Assay [7] relates to SN12C. Nature of the assay: Growth inhibition of human SN12C cells incubated for 48 hrs by sulforhodamine B assay. The format is functional.
The subject of assay [8] is Jurkat. Nature of the assay: Cell cycle arrest in human Jurkat T cells assessed as accumulation at G2/M phase at 3.2 uM after 24 hrs by propidium iodide staining based flow cytometry (reference value: 17.1 to 20.8%). The format is functional.
Assay [9] deals with T1, DNA topoisomerase 2-alpha (Homo sapiens, UniProt P11388). Nature of the assay: Inhibition of human topoisomerase-2alpha-mediated relaxation of supercoiled pBR322 DNA after 1 hr by ethidium bromide staining based agarose gel electrophoresis. The gist of the method: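 Supercoiled pBR322 was incubated with compound (0.5–100) and 1 U human topoisomerase IIα in enzyme buffer for 1 h at 37 °C. Reactions were stopped with Tris/EDTA/NaCl loading buffer (pH 8.0) and run on 1% agarose in TAE with 0.1% SDS (4.9 V/cm, 90 min), then stained with ethidium bromide. IC50 is the concentration reducing relaxation activity by 50%.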
T1 sequence (P11388 whole entry): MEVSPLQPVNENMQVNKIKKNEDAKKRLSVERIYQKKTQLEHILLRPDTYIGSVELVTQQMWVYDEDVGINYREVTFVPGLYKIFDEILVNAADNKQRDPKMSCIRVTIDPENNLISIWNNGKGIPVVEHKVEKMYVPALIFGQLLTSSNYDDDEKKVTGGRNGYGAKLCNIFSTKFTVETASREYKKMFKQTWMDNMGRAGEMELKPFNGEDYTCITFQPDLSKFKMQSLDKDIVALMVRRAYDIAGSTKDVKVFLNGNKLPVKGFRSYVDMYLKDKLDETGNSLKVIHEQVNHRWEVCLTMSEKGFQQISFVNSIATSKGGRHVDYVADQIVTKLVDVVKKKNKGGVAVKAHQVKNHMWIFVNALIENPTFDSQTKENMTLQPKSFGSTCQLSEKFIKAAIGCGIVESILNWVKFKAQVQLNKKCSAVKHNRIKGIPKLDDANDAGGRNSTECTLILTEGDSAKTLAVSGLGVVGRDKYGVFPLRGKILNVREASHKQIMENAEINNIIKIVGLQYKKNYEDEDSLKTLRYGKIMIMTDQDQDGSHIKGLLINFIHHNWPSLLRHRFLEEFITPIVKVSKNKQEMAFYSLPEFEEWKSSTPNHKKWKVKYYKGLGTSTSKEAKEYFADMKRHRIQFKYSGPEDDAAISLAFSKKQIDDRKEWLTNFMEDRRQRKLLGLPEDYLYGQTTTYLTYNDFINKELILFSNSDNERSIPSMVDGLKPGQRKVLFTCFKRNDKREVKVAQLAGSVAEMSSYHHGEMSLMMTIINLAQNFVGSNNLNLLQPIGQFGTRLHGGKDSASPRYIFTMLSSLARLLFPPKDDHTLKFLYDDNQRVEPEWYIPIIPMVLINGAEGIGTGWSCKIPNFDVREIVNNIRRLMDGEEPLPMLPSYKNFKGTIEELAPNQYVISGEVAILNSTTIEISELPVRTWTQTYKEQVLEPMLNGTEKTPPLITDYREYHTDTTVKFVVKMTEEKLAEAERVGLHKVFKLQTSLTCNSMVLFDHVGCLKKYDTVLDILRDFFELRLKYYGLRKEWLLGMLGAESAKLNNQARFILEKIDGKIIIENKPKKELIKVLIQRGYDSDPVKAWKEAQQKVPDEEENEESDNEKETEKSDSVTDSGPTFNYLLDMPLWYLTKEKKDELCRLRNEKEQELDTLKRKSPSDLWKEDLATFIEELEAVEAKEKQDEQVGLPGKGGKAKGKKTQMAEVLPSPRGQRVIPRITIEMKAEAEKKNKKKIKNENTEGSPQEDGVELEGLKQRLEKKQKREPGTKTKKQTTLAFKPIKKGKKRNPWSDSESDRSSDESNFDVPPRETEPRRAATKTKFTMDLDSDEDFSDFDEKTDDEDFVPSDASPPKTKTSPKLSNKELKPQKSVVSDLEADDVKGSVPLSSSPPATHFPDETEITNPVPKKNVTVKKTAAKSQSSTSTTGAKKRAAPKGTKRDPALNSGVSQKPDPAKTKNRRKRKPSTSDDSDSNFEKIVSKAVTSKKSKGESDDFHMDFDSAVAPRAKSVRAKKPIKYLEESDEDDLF

The test system of assay [10] is OVCAR-5. Nature of the assay: Growth inhibition of human OVCAR5 cells incubated for 48 hrs by sulforhodamine B assay. The format is functional. The settings on record: OVCAR-5, 48 h.
Assay [11] concerns Thermus aquaticus. Nature of the assay: Inhibition of Thermus aquaticus DNA polymerase-mediated amplification of fragment of pBR322 by PCR. An outline of the steps:
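PCR amplification of a pBR322 fragment by Taq polymerase with increasing compound (0.25–40) for 25 cycles: 94 °C, 58 °C and 72 °C, 30 s each. Products were run on 2% agarose in 0.5X TBE (4.2 V/cm, 1.5 h) and stained with ethidium bromide. IC50 is the concentration halving activity; MIC is the lowest concentration that suppresses activity.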

Assay [12] is filed under the species Homo sapiens. Nature of the assay: Stabilization of 5'Dabcyl/3'FAM labeled human telomeric sequence G-quadruplex DNA assessed as increase in melting temperature at 2.5 uM pretreated for 5 mins at 30 degreeC followed by 5 mins incubation at 95 degreeC by fluorescence assay. The gist of the method: as §2
Assay [13] has as its system Jurkat. Nature of the assay: Induction of apoptosis in human Jurkat T cells at 6.4 uM after 24 hrs by annexin V-phycoerythrin/7-AAD staining based flow cytometry (reference value: 5.8 to 6.6%). It is filed as functional. In general terms: A flow cytometer gives signals particle by particle.
In assay [14] the test system is SK-MEL-2. Kind of assay: Growth inhibition of human SK-MEL-2 cells incubated for 48 hrs by sulforhodamine B assay. It is filed as functional. The settings on record: SK-MEL-2, 48 h.
For assay [15], the system named is LOX IMVI. Nature of the assay: Growth inhibition of human LOXIMVI cells incubated for 48 hrs by sulforhodamine B assay. The format is functional.
Assay [16] concerns MCF7. Kind of assay: Growth inhibition of human MCF7 cells incubated for 48 hrs by sulforhodamine B assay. The note with it: MCF7, 48 h. The format is functional.
The subject of assay [17] is Jurkat. Nature of the assay: Induction of apoptosis in human Jurkat T cells assessed as PARP cleavage at 3.2 uM after 24 hrs by flow cytometry (reference value: 4.8%). The format is functional.
Assay [18] concerns SNB-75. Nature of the assay: Growth inhibition of human SNB75 cells incubated for 48 hrs by sulforhodamine B assay. It is filed as functional. The note with it: SNB-75, 48 h.
In assay [19] the test system is Malme-3M. Kind of assay: Growth inhibition of human MALME-3M cells incubated for 48 hrs by sulforhodamine B assay. The format is functional.
The test system of assay [20] is SK-MEL-28. Nature of the assay: Growth inhibition of human SK-MEL-28 cells incubated for 48 hrs by sulforhodamine B assay. The settings on record: SK-MEL-28, 48 h. The format is functional.
In assay [21] the test system is U-251. Kind of assay: Growth inhibition of human U251 cells incubated for 48 hrs by sulforhodamine B assay. The format is functional. The settings on record: U-251, 48 h.
The subject of assay [22] is HCT-116. Kind of assay: Growth inhibition of human HCT116 cells incubated for 48 hrs by sulforhodamine B assay. The format is functional. The settings on record: HCT-116, 48 h.
Assay [23] concerns the target T1, DNA topoisomerase 2-alpha. Nature of the assay: Poison activity at human topoisomerase-2alpha assessed as stabilization of DNA-enzyme cleavage complex at 0.5 to 100 uM using supercoiled pBR322 DNA as substrate after 1 hr by ethidium bromide staining based agarose gel electrophoresis. The gist of the method:
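Cleavage-complex test: supercoiled pBR322 was exposed to compound (0.5–100) with 5 U human topoisomerase IIα for 1 h at 37 °C. Products were run on 1% agarose in TAE with 0.1% SDS (4.9 V/cm, 90 min) and stained with ethidium bromide, with nicked and linearized pBR322 as markers.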

In assay [24] the test system is Jurkat. Nature of the assay: Induction of apoptosis in human Jurkat T cells assessed as caspase3 activation at 1.6 uM after 24 hrs by colorimetric assay relative to control. It is filed as functional. An outline of the steps:
(§3)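 Jurkat cells were treated 24 h (0–6.4), and 3×10^6 cells were washed in PBS and lysed 10 min on ice. Cleared lysate was incubated 2 h at 37 °C in the dark with 10 mM DTT buffer and DEVD-pNA substrate. Absorbance at 405 nm was read against a no-substrate blank and expressed as fold over untreated cells. Valinomycin for 1 h was the positive control; three experiments.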

Assay [25] deals with Jurkat. Nature of the assay: Induction of apoptosis in human Jurkat T cells assessed as caspase3 activation at 6.4 uM after 24 hrs by colorimetric assay relative to control. It is filed as functional. An outline of the steps: as §3
Assay [26] concerns Jurkat. Nature of the assay: Induction of apoptosis in human Jurkat T cells at 3.2 uM after 24 hrs by annexin V-phycoerythrin/7-AAD staining based flow cytometry (reference value: 5.8 to 6.6%). It is filed as functional.
Assay [27] deals with Escherichia coli. Kind of assay: Binding affinity to Escherichia coli supercoiled pBR322 DNA up to 100 uM by agarose gel electrophoresis. The gist of the method:
as §1

The structures appear in SMILES notation. Values after ≈ are worked out from the molar mass of the structure shown. Active and inactive are the calls of the source. The calls are words filed in the database; no cut-off is given here.

For orientation: GI50 means the concentration giving 50% growth inhibition. The ΔTm is the change in melting temperature against a reference sample. Broadly, the IC50 is the concentration at which inhibition is half-maximal. The low end stands for greater potency, the high end for weaker potency. Take `COc1ccccc1CNCCCN1C(=O)c2ccc3c4c(ccc(c24)C1=O)C(=O)N(CCCNCCCN)C3=O`: the GI50 in assay [1] was found to be 1020 nM; in assay [4], 625 nM; in assay [7], 538 nM; in assay [10] it was 1410 nM; in [14] it was 907 nM; in [15], 302 nM. Also, the GI50 in assay [16] worked out at 129 nM; in [18], 1300 nM; in [19] it was 393 nM; in assay [20], 753 nM; in assay [21] it was 108 nM; in [22], 135 nM. Further, the inhibition entry in assay [2] is “inactive”. Besides, the result in assay [3] was Active. In addition, the Activity was 56.1% in assay [5], 27.8% in assay [8], 14.5% in assay [13] and 7.2% in assay [17]. For the same molecule, the ΔTm in assay [6] was 7 °C; in [12], 13.3 °C. Besides, the concentration for half-maximal inhibition (IC50) in assay [9] stood at 1500 nM. Also, the MIC in assay [11] was 0.25 µM (≈ 0.139 µg/mL).

For `COc1ccccc1CNCCCN1C(=O)c2ccc3c4c(ccc(c24)C1=O)C(=O)N(CCCNCCCCN)C3=O`, the GI50 is 866 nM in assay [1]; 163 nM in [4]; 280 nM in [7]; 944 nM in assay [10]; 223 nM in assay [14]; 188 nM in assay [15]. Besides, the GI50 turned out to be 185 nM in [16]; 304 nM in [18]; 174 nM in [19]; 313 nM in assay [20]; 173 nM in [21]; 185 nM in assay [22]. Moreover, the result in [23] was inactive. Also, the inhibition entry in assay [2] is “inactive”. Moreover, in [3], the result was Active. For the same molecule, the Activity came to 59.7% in assay [5]; 20.8% in assay [8]; 22.2% in assay [13]; 16.6% in assay [17]; 17.9% in [26]. Further, the thermal shift (ΔTm) in assay [6] worked out at 12.2 °C; in assay [12], 29 °C. Moreover, the “fold change (FC)” value was found to be 2.6 in assay [24] and 5.6 in [25]. The molecule also showed an IC50 in [9] of 8100 nM. For the same molecule, the MIC in [11] amounted to 0.5 µM (≈ 0.286 µg/mL).

Take `COc1ccccc1CNCCCN1C(=O)c2ccc3c4c(ccc(c24)C1=O)C(=O)N(CCCCNCCCN)C3=O`: the GI50 in assay [1] is 2060 nM; in [4], 916 nM; in assay [7], 947 nM; in assay [10], 3050 nM; in assay [14], 1090 nM; in assay [15], 1030 nM. In addition, the GI50 in [16] was found to be 643 nM; in assay [18], 16700 nM; in assay [19], 984 nM; in assay [20], 1630 nM; in [21] it was 787 nM; in assay [22], 742 nM. In addition, the inhibition entry in [2] is “inactive”. The ΔTm in assay [6] amounted to 9.1 °C; in [12], 22.2 °C. The half-inhibitory concentration (IC50) in assay [9] came out at 7000 nM. In assay [11], this molecule yielded an MIC of 0.5 µM (≈ 0.286 µg/mL). In assay [27], the outcome was Active.
